Active and inactive are the calls of the source. The rule behind the calls is not given here.
What was measured:
Staphylococcus aureus [1] = experiment: Antimicrobial activity against Staphylococcus aureus ATCC 35556 assessed as inhibition of primary adhesion of bacterial biofilm to silicone disk surface under shaking condition at 4 times MBIC after 30 mins by fluorescence emission using BaclLight Live Dead stain; assay type: functional, organism-based
Staphylococcus aureus [2] = experiment: Effect on PNAG synthesis in Staphylococcus aureus ATCC 35556 by dot blot Western analysis; assay type: functional, organism-based
Outline: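 PNAG extracts were made from S. aureus ATCC 35556 grown with compound at 0× to 8× MBIC. Extracts were serially diluted 1:4, spotted onto nitrocellulose and probed with WGA-HRP, detected by chemiluminescent substrate on film. A PNAG-defective Δica::Tc strain extract served as the specificity control.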

For `CCOc1cc(/C=C2\SC(=S)N(c3ccc(F)cc3)C2=O)ccc1O`, the inhibition (Staphylococcus aureus [1]) was “Active” and the inhibition (Staphylococcus aureus [2]) was “inactive”.
